From PubChem BioAssay AID809 (SRMLSC, 2007) come the findings set out here.

The source made the active and inactive calls.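 The calls were made as follows: active = EC50 for reversing nicotinamide-shortened yeast lifespan at or below a set limit; inactive = EC50 above that limit.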 Some results are limits rather than exact numbers.

The test system of this assay is S. cerevisiae DeaD BB579, nicotinamide rescue growth, OD615 48 h. Description: BB579 yeast growth restoration under nicotinamide – S. cerevisiae, yeast lifespan extension project, dose response (AID 809). The method, boiled down:
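System: Saccharomyces cerevisiae DeaD strain BB579, log-phase cells | Buffer or medium: CSMM-D glucose restrictive medium | Timing: 4 h pre-incubation, 48 h exposure at 30 °C | Technique: OD615 absorbance | Evaluation: Culture growth as lifespan proxy | Compound: 0.078–10 µM compound, 0.5% DMSO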
Broadly, the EC50 is the concentration that produces a half-maximal response. Turning to `CCn1ncc(/C=N/NC(=O)c2ccc3c(c2)OCO3)c1C`, the EC50 is > 10 µM (inactive).
To `COc1ccc(C(=O)C(CN2CCOCC2)c2ccccc2)cc1F` (configuration not stated) belongs 4.62 µM; to `O=C(O)c1ccc(O)c(N2C(=O)Nc3ccccc3N2O)c1`, > 10 µM (inactive); to `COc1cc(C(C[N+](=O)[O-])c2c(-c3ccccc3)cc3ccccn23)cc(OC)c1OC` (configuration not stated), > 10 µM (inactive).
To `O=C1c2ccccc2C(=O)N1c1ncc(Cc2ccc(Cl)cc2)s1` belongs > 10 µM (inactive); to `CC(=O)Nc1c(O)nc(SCc2ccccc2C#N)[nH]c1=O`, > 10 µM (inactive); to `Cc1nc(SC(C)C)[nH]c(=O)c1Cc1ccccc1`, > 10 µM (inactive).
To `O=c1[nH]c2ccccc2nc1C(Cl)c1ccccc1` (configuration not stated) belongs 9.79 µM; to `O=C1CC(c2ccccc2)CC(O)=C1C=NCCN1CCN(C(=O)Cc2ccccc2)CC1` (configuration not stated), 6.72 µM; to `O=C(O)c1cccc2c1C(=O)N(C1CCCCC1)C2`, 4.22 µM.
Consider `COc1ccc(-c2cc(N)n(S(=O)(=O)c3c(F)c(F)c(F)c(F)c3F)n2)cc1OC`, for which the 50% effective concentration (EC50) was 6.84 µM.
To `CCOC(=O)C1=C(N)OC2=C(C(=O)CCC2)C1c1sccc1C` (configuration not stated) belongs 9.37 µM.
To `CC1(C)Cc2ccccc2-c2nnc(SCC(=O)Nc3ccc4c(c3)OCO4)n21` belongs > 10 µM (inactive); to `O=C1Nc2cc(Cl)c(Cl)cc2N(O)N1c1cc(Cl)cc(Cl)c1`, > 10 µM (inactive); to `CCCC(=Nc1ccccc1)C1=C(O)C(C(=O)OC)C(C)(C)CC1=O` (configuration not stated), 5.99 µM.
To `CCSc1nnc(NC(=O)C2(C)Cc3ccccc3C(=O)O2)s1` (configuration not stated) belongs 6.52 µM.
As for `CCCCn1c(=O)c(C(=O)Nc2cnccn2)c(O)c2ccccc21`, the EC50 is 3.01 µM.
For `CCOC(=O)CCCNC(=O)COc1ccccc1C#N`, the EC50 is > 10 µM (inactive).
On to `CCCC(=Nc1ccc(N)cc1)C1=C(O)C(C(=O)OC)C(C)(C)CC1=O` (configuration not stated), for which the EC50 is 8.85 µM.
To `O=C(/C(=C/O)N=Nc1ccc(Cl)cc1)c1ccncc1` belongs 2.64 µM; to `Cn1c(=O)c2c(nc(Br)n2Cc2ccc3ccccc3c2)n(C)c1=O`, > 10 µM (inactive); to `Cc1ccc(NC(=O)C2C(=O)N(C)c3ccccc32)cc1` (configuration not stated), > 10 µM (inactive).
The figure for `CCOC(=O)C(=Cc1ccc(F)cc1)C(=O)OCC` is 6.7 µM; for `CN1C/C(=C/c2cccnc2)C(=O)/C(=C/c2cccnc2)C1` it is > 10 µM (inactive); for `CCOC(=O)CN1C(=O)N[C@H](c2ccc(Br)cc2)C(C(C)=O)=C1C` it is > 10 µM (inactive).
To `Cc1cc(C=C2C(=O)N(C)C(=S)N(C)C2=O)c(C)n1-c1cccnc1` belongs > 10 µM (inactive); to `O=C(Nc1ccc(Br)cn1)c1cccc(-c2cc3ccccc3oc2=O)c1`, > 10 µM (inactive).
Consider `CC(c1ccccc1)N1CCn2c(nc3cc(NC(=O)c4cccs4)ccc32)C1` (configuration not stated), for which the half-maximal effective concentration (EC50) was 7.15 µM.
The figure for `O=C(COc1ccc([N+](=O)[O-])cc1)N(Cc1ccccc1)Cc1ccccc1` is > 10 µM (inactive); for `O=C1c2ccccc2C(=O)N1Cc1nc2ccccc2c(=O)n1-c1ccc(Br)cn1` it is 1.67 µM.
The figure for `C=C(C(=O)c1ccccc1)C(C)CC(=O)c1ccccc1` (configuration not stated) is 6.42 µM; for `CCOc1ccc(N=Cc2c(O)c3ccccc3oc2=O)cc1` it is > 10 µM (inactive).
As for `O=C(NC(=S)NNC(=O)c1ccccc1O)c1ccco1`, the 50% effective concentration (EC50) is 6.02 µM.
To `O=S1(=O)C=C(Sc2nc3ccccc3s2)c2ccccc21` belongs > 10 µM (inactive); to `CCc1nnc(NC(=O)c2cccc(S(=O)(=O)N(C)c3ccccc3)c2)s1`, > 10 µM (inactive).
To `O=C(N/N=C/c1ccccc1)c1c(O)c2ccccc2[nH]c1=O` belongs 0.58 µM; to `CCN1C(=O)/C(=C/N(C(C)=O)c2ccccc2)N(c2ccccc2)C1=S`, > 10 µM (inactive).
